Tests used:
[1] = Inhibition of HCV BK NS5B polymerase; parameters: species or system Hepatitis C virus (isolate BK)
Hepatitis C virus [2] = assay: Antiviral activity against HCV 1b BB7 infected in human HuH7 cells after 3 days by ELISA; format: functional, organism-based, Hepacivirus hominis; conditions: genotype 1b BB7, Huh-7, 72 h
Procedure, shortened: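 HCV replicon cells; viral replication measured by ELISA against NS5A.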

Hepatitis C virus [3] = assay: Inhibition of HCV 1b BB7 NS5B Cdelta21 polymerase expressed in Escherichia coli after 120 mins; format: functional, Hepatitis C virus subtype 1b; conditions: BB7, 2 h
Procedure, shortened: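 RdRp assay with 24 nM NS5BdCT21-His in 20 mM HEPES pH 7.5, 5 mM MgCl₂, 1 mM DTT, 0.05 mg/ml BSA and NTPs. Enzyme preincubated with compound (3 nM–30) 15 min at room temperature, then reacted 120 min at room temperature. Radiolabeled RNA collected on filters and counted by scintillation. IC50 from sigmoidal variable-slope dose–response fit, relative to no-compound controls.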

Hepatitis C virus [4] = assay: Antiviral activity against HCV 1b BB7 infected in human HuH7 cells assessed as GAPDH RNA level after 3 days by RT-PCR analysis; format: functional, Hepacivirus hominis, genotype 1b BB7, Huh-7
Hepatitis C virus [5] = assay: Antiviral activity against HCV 1b BB7 infected in human HuH7 cells assessed as total viral RNA level after 3 days by RT-PCR analysis; format: functional, Hepacivirus hominis, genotype 1b BB7, Huh-7
[6] = Apparent permeability from apical to basolateral side of human Caco-2 cells; format: ADME, cell-based
[7] = Ratio of apparent permeability from basolateral to apical side over apical to basolateral side in human Caco-2 cells
[8] = Apparent permeability from basolateral to apical side of human Caco-2 cells; format: ADME, cell-based
[9] = Cytotoxicity against human HuH7 cells assessed as BrdU incorporation in to cellular DNA by counter assay; format: cell-based, Huh-7
Procedure, shortened: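 General cytotoxicity counter assay run alongside the replicon assay, read out as BrdU incorporation into cellular DNA.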

Row | Compound | IC50 [1] | EC50 (Hepatitis C virus [2]) | IC50 (Hepatitis C virus [3]) | CC50 [9] | other results
1 | CC[C@H](C)[C@]1(CC(=O)O)OCCc2c1[nH]c1c(C)ccc(C#N)c21 | 0.13 µM | 2.2 µM | 0.26 µM |  | Activity (Hepatitis C virus [4]): >10 µM; Activity (Hepatitis C virus [5]): 2.1 µM
2 | CC[C@H](C)[C@]1(CC(=O)O)OCCc2c1[nH]c1c(C)c(OCCn3cccn3)cc(C#N)c21 | 0.009 µM | 0.12 µM | 0.002 µM |  | Activity (Hepatitis C virus [4]): >20 µM; Activity (Hepatitis C virus [5]): 0.02 µM
3 | CCC[C@]1(CC(=O)O)OCCc2c1[nH]c1c(C)c(OCCn3cccn3)cc(C#N)c21 | 0.012 µM | 0.88 µM | 0.005 µM |  | Activity (Hepatitis C virus [4]): >90 µM; Activity (Hepatitis C virus [5]): 0.14 µM
4 | CCC[C@]1(C(=O)O)OCCc2c1[nH]c1c(C)ccc(C#N)c21 | 0.7 µM |  |  |  | Papp A→B [6]: 3.2 ×10⁻⁶ cm/s; Activity (Hepatitis C virus [4]): >30 µM; efflux ratio [7]: 7.5; Papp B→A [8]: 24.2 ×10⁻⁶ cm/s; Activity (Hepatitis C virus [5]): 12 µM
5 | CCC[C@]1(CC(=O)O)OCCc2c1[nH]c1c(C)ccc(C#N)c21 | 0.3 µM | 13.1 µM | 0.4 µM | > 100 µM | Papp A→B [6]: 24 ×10⁻⁶ cm/s; Activity (Hepatitis C virus [4]): >160 µM; efflux ratio [7]: 0.09; Papp B→A [8]: 2.2 ×10⁻⁶ cm/s; Activity (Hepatitis C virus [5]): 4.8 µM
6 | CCC(C)C1(CC(=O)O)OCCc2c1[nH]c1c(C)ccc(C#N)c21 (racemic) | 3.2 µM |  | 4.9 µM |  | 
7 | CCC[C@]1([C@H](NC(=O)OCc2ccccc2)C(=O)O)OCCc2c1[nH]c1c(C)ccc(C#N)c21 (racemic) |  | 35 µM | 0.72 µM | 45 µM | 
8 | CCC[C@]1([C@H](NC(C)=O)C(=O)O)OCCc2c1[nH]c1c(C)ccc(C#N)c21 (racemic) |  | > 100 µM | 1.7 µM | > 100 µM | 
9 | CCCCC(=O)N[C@H](C(=O)O)[C@@]1(CCC)OCCc2c1[nH]c1c(C)ccc(C#N)c21 (racemic) |  | > 100 µM | 5 µM | > 100 µM | 
10 | CCC[C@]1([C@H](NC(=O)c2ccccc2)C(=O)O)OCCc2c1[nH]c1c(C)ccc(C#N)c21 (racemic) |  | > 100 µM | 4.5 µM | > 100 µM | 
11 | CCC[C@]1([C@H](NS(C)(=O)=O)C(=O)O)OCCc2c1[nH]c1c(C)ccc(C#N)c21 (racemic) |  | > 100 µM | 6 µM | > 100 µM | 
12 | CCCCS(=O)(=O)N[C@H](C(=O)O)[C@@]1(CCC)OCCc2c1[nH]c1c(C)ccc(C#N)c21 (racemic) |  | > 100 µM | 3.6 µM | > 100 µM | 
13 | CCCCS(=O)(=O)N[C@@H](C(=O)O)[C@@]1(CCC)OCCc2c1[nH]c1c(C)ccc(C#N)c21 (racemic) |  | > 100 µM | 22 µM | > 100 µM | 
14 | CCC[C@]1([C@@H](NS(=O)(=O)c2ccccc2)C(=O)O)OCCc2c1[nH]c1c(C)ccc(C#N)c21 (racemic) |  | > 100 µM | 16 µM | > 100 µM | 
15 | CCC[C@]1([C@H](NC(=O)OC)C(=O)O)OCCc2c1[nH]c1c(C)ccc(C#N)c21 (racemic) |  | > 100 µM | 5.6 µM | > 100 µM | 
16 | CCC[C@]1([C@H](NC(=O)OCC)C(=O)O)OCCc2c1[nH]c1c(C)ccc(C#N)c21 (racemic) |  | > 100 µM | 7.2 µM | > 100 µM | 
17 | CCC[C@]1([C@H](NS(=O)(=O)c2ccccc2)C(=O)O)OCCc2c1[nH]c1c(C)ccc(C#N)c21 (racemic) |  | > 100 µM | 4 µM | > 100 µM | 
18 | CCC[C@]1([C@@H](NC(C)=O)C(=O)O)OCCc2c1[nH]c1c(C)ccc(C#N)c21 (racemic) |  | > 100 µM | 17 µM | > 100 µM | 
19 | CCCCC(=O)N[C@@H](C(=O)O)[C@@]1(CCC)OCCc2c1[nH]c1c(C)ccc(C#N)c21 (racemic) |  | > 100 µM | > 30 µM | > 100 µM | 
20 | CCC[C@]1([C@@H](NC(=O)c2ccccc2)C(=O)O)OCCc2c1[nH]c1c(C)ccc(C#N)c21 (racemic) |  | > 100 µM | > 30 µM | > 100 µM | 
21 | CCC[C@]1([C@@H](NS(C)(=O)=O)C(=O)O)OCCc2c1[nH]c1c(C)ccc(C#N)c21 (racemic) |  | > 100 µM | 13 µM | > 100 µM | 
22 | C=CCOC(=O)N[C@H](C(=O)O)[C@@]1(CCC)OCCc2c1[nH]c1c(C)ccc(C#N)c21 (racemic) |  | > 100 µM | 5.9 µM | > 100 µM | 
23 | CCC[C@]1([C@H](NC(=O)OC(C)C)C(=O)O)OCCc2c1[nH]c1c(C)ccc(C#N)c21 (racemic) |  | > 100 µM | 11 µM | > 100 µM | 
24 | CCC[C@]1([C@H](NC(=O)OCC(C)C)C(=O)O)OCCc2c1[nH]c1c(C)ccc(C#N)c21 (racemic) |  | > 100 µM | 9.5 µM | > 100 µM | 
25 | CCC[C@]1([C@H](NC(=O)OC(C)(C)C)C(=O)O)OCCc2c1[nH]c1c(C)ccc(C#N)c21 (racemic) |  | > 100 µM | 18 µM | > 100 µM | 

More lines, main results first:

Row | IC50 [1] | EC50 (Hepatitis C virus [2]) | IC50 (Hepatitis C virus [3]) | Compound | CC50 [9] | other results
26 | 1.9 µM |  |  | O=C(O)CC1(CC2CC2)OCCc2c1[nH]c1c(Cl)ccc(Cl)c21 (stereo unspecified) |  | 
27 | 1.7 µM |  |  | CC/C=C/C1(CC(=O)O)OCCc2c1[nH]c1c(Cl)ccc(Cl)c21 (stereo unspecified) |  | 
28 | 7 µM |  |  | CC(C)C1(CC(=O)O)OCCc2c1[nH]c1c(Cl)ccc(Cl)c21 (stereo unspecified) |  | 
29 | 7.3 µM |  |  | O=C(O)CC1(C2CC2)OCCc2c1[nH]c1c(Cl)ccc(Cl)c21 (stereo unspecified) |  | 
30 | 0.15 µM |  |  | CCC(C)C1(CC(=O)O)OCCc2c1[nH]c1c(Cl)ccc(Cl)c21 (stereo unspecified) |  | 
31 | 3.3 µM |  |  | O=C(O)CC1(C2CCCC2)OCCc2c1[nH]c1c(Cl)ccc(Cl)c21 (stereo unspecified) |  | 
32 | > 30 µM |  |  | O=C(O)CC1(C2CCCCC2)OCCc2c1[nH]c1c(Cl)ccc(Cl)c21 (stereo unspecified) |  | 
33 | 6.3 µM |  |  | CCC1(CC(=O)O)OCCc2c1[nH]c1c(Cl)ccc(Cl)c21 (stereo unspecified) |  | 
34 | 0.3 µM |  |  | CC(C#N)C1(CC(=O)O)OCCc2c1[nH]c1c(Cl)ccc(Cl)c21 (stereo unspecified) |  | 
35 | 0.4 µM |  |  | O=C(O)CC1(CCC(F)(F)F)OCCc2c1[nH]c1c(Cl)ccc(Cl)c21 (stereo unspecified) |  | 
36 | 26 µM |  |  | CCOCC1(CC(=O)O)OCCc2c1[nH]c1c(Cl)ccc(Cl)c21 (stereo unspecified) |  | 
37 | 0.4 µM | 29.7 µM | 1.1 µM | Cc1ccc(C#N)c2c3c([nH]c12)[C@](CC(=O)O)(C1CCC1)OCC3 |  | 
38 | 0.76 µM |  |  | CCCCC1(CC(=O)O)OCCc2c1[nH]c1c(Cl)ccc(Cl)c21 (stereo unspecified) |  | 
39 | 0.35 µM |  |  | O=C(O)CC1(C2CCC2)OCCc2c1[nH]c1c(Cl)ccc(Cl)c21 (stereo unspecified) |  | 
40 | 9.4 µM |  |  | O=C(O)CC1(CC2CCCC2)OCCc2c1[nH]c1c(Cl)ccc(Cl)c21 (stereo unspecified) |  | 
41 | > 30 µM |  |  | COCC1(CC(=O)O)OCCc2c1[nH]c1c(Cl)ccc(Cl)c21 (stereo unspecified) |  | 
42 | > 24 µM |  |  | COCCC1(CC(=O)O)OCCc2c1[nH]c1c(Cl)ccc(Cl)c21 (stereo unspecified) |  | 
43 | 7 µM |  |  | CSCC1(CC(=O)O)OCCc2c1[nH]c1c(Cl)ccc(Cl)c21 (stereo unspecified) |  | 
44 | 27 µM |  |  | CC1(CC(=O)O)OCCc2c1[nH]c1c(Cl)ccc(Cl)c21 (stereo unspecified) |  | 
45 | 0.37 µM |  |  | CCCC1(CC(=O)O)OCCc2c1[nH]c1c(Cl)ccc(Cl)c21 (stereo unspecified) |  | 
